# Measurements from ChEMBL document CHEMBL3576792, “Enhancement of antibiotic activity against multidrug-resistant bacteria by the efflux pump inhibitor 3,4-dibromopyrrole-2,5-dione isolated from a Pseudoalteromonas sp” (J Nat Prod, 2015).
# The source made the active and inactive calls. No cut-off for these calls is given here.
# How the values were obtained:
# Escherichia coli [1] = assay: Potentiation of erythromycin-induced antibacterial activity Escherichia coli transformed with plasmid carrying MG1655 deltaBC/pXYM by p-iodonitrotetrazolium chloride colorimetric assay; assay type: functional
# Escherichia coli [2] = assay: Potentiation of piperacillin-induced antibacterial activity Escherichia coli AG102 overexpressing AcrAB-TolC by p-iodonitrotetrazolium chloride colorimetric assay; assay type: functional
# Escherichia coli [3] = assay: Potentiation of tetracycline-induced antibacterial activity Escherichia coli transformed with plasmid carrying MG1655 deltaBC/pABM by p-iodonitrotetrazolium chloride colorimetric assay; assay type: functional
# Escherichia coli K-12 [4] = assay: Inhibition of AcrAB-TolC pump in Escherichia coli K-12 AG100 assessed as […] at 0.06 ug/ml after 60 mins by accumulation assay
# Outline: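 AG100 (wild-type K-12) or AG100A (ΔacrAB) grown in Luria broth at 37 °C and 200 rpm to OD600 1.0, PBS-washed, diluted to OD600 0.3. Cells given 2.5 μM H33342 with 22 mM glucose at 37 °C for ~30 min until stable, then compound (0.06–64 μg/mL) added. Fluorescence (Ex 350/Em 460) read for 60 min, background subtracted. Final 4 time points averaged; one-way ANOVA/Dunnett vs Hoechst-only; n = 8.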
# Escherichia coli [5] = assay: Effect on intracellular H33342 accumulation in Escherichia coli AG100A delta acrAB mutant at 64 ug/ml after 60 mins by accumulation assay; assay type: functional
# Outline: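 Cells grown in Luria broth at 37 °C, 200 rpm to OD600 1.0, then washed twice in PBS and diluted in glucose-free PBS to OD600 0.3. H33342 was used at 2.5 μM with 22 mM glucose at 37 °C and allowed to accumulate for ~30 min. Compound was then added and fluorescence (Ex 350/Em 460 nm) followed for 60 min. Values are the mean RFU of the final 4 min, after media-plus-compound background was subtracted. Run in duplicate, n = 8.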
# Escherichia coli K-12 [6] = assay: Inhibition of AcrAB-TolC pump in Escherichia coli K-12 AG100 assessed as increase in intracellular H33342 fluorescence at 1 ug/ml after 60 mins by efflux inhibition assay; assay type: cell-based
# Outline: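 AG100 (wild-type K-12) or AG100A (ΔacrAB) cells were grown in Luria broth at 37 °C and 200 rpm to OD600 1.0, PBS-washed and diluted to OD600 0.3. Cells took up 2.5 μM Hoechst 33342 with 22 mM glucose at 37 °C for about 30 min, then compound (0.06–64 μg/mL) or PAβN (15.6 μg/mL) was added. Fluorescence (Ex 350/Em 460 nm) was followed for 60 min and corrected for background. The last four time points were compared to dye-only control by ANOVA with Dunnett's test, run in duplicate.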
# Escherichia coli K-12 [7] = assay: Inhibition of AcrAB-TolC pump in Escherichia coli K-12 AG100 assessed as […] at 0.25 ug/ml after 60 mins by accumulation assay
# Outline: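 Cells grown in Luria broth at 37 °C, 200 rpm to OD600 1.0, washed twice in PBS and diluted in glucose-free PBS to OD600 0.3. Cells were given 2.5 μM H33342 with 22 mM glucose at 37 °C for ~30 min until stable, then compound added (0.06–64 μg/mL). Fluorescence (Ex 350/Em 460 nm) was read for 60 min, background subtracted, and the final 4 min averaged (n = 8).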
# Escherichia coli [8] = assay: Potentiation of oxacillin-induced antibacterial activity Escherichia coli AG102 overexpressing AcrAB-TolC by p-iodonitrotetrazolium chloride colorimetric assay; assay type: functional, organism-based
# Outline: (§1)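 Checkerboard microdilution in Mueller-Hinton broth: two-fold dilutions of antibiotic crossed with dilutions of test compound above, at and below their MICs. Growth was read by INT colorimetric assay, with MIC as the lowest concentration showing no visible growth. FICs and FIC index were derived from these MICs. ΔBC/pABM and ΔBC/pXYM strains were grown with 100 μg/mL ampicillin and 1 mM IPTG.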
# Escherichia coli [9] = assay: Potentiation of kanamycin-induced antibacterial activity Escherichia coli transformed with plasmid carrying MG1655 deltaBC/pXYM by p-iodonitrotetrazolium chloride colorimetric assay; assay type: functional
# Escherichia coli [10] = assay: Potentiation of kanamycin-induced antibacterial activity Escherichia coli AG102 overexpressing AcrAB-TolC by p-iodonitrotetrazolium chloride colorimetric assay; assay type: functional
# Escherichia coli K-12 [11] = assay: Inhibition of AcrAB-TolC pump in Escherichia coli K-12 AG100 assessed as increase in intracellular H33342 fluorescence at 4 ug/ml after 60 mins by efflux inhibition assay; assay type: cell-based
# Outline: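 Washed AG100 cells loaded for 60 min with 2.5 μM H33342 plus compound (no glucose, 25 °C). They were then pelleted, resuspended in ice-cold PBS and re-exposed to the same compound concentrations with or without glucose at 37 °C. Fluorescence (Ex 350/Em 460) followed for 30 min, no-glucose values subtracted, data normalized to loaded cells.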
# Escherichia coli [12] = assay: Antibacterial activity against Escherichia coli transformed with plasmid carrying MG1655 deltaBC/pABM by p-iodonitrotetrazolium chloride colorimetric assay; assay type: functional
# Outline: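 Two-fold broth microdilution in Mueller-Hinton broth, read by p-iodonitrotetrazolium chloride colorimetric assay. MIC is the lowest concentration giving no visible growth. MG1655 ΔacrB ΔtolC strains carrying pABM or pXYM were always cultured with 100 μg/mL ampicillin and 1 mM IPTG. Medium, inoculum and 1% DMSO (final) served as negative control.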
# Escherichia coli [13] = assay: Potentiation of levofloxacin-induced antibacterial activity Escherichia coli transformed with plasmid carrying MG1655 deltaBC/pABM assessed as levofloxacin MIC by p-iodonitrotetrazolium chloride colorimetric assay; assay type: functional; outline: as §1
# Escherichia coli [14] = assay: Potentiation of tetracycline-induced antibacterial activity Escherichia coli transformed with plasmid carrying MG1655 deltaBC/pXYM by p-iodonitrotetrazolium chloride colorimetric assay; assay type: functional
# Escherichia coli [15] = assay: Potentiation of piperacillin-induced antibacterial activity Escherichia coli transformed with plasmid carrying MG1655 deltaBC/pXYM by p-iodonitrotetrazolium chloride colorimetric assay; assay type: functional
# Escherichia coli [16] = assay: Potentiation of tetracycline-induced antibacterial activity Escherichia coli AG102 overexpressing AcrAB-TolC assessed as tetracycline MIC by p-iodonitrotetrazolium chloride colorimetric assay; assay type: functional; outline: as §1
# Escherichia coli [17] = assay: Potentiation of erythromycin-induced antibacterial activity Escherichia coli AG102 overexpressing AcrAB-TolC assessed as erythromycin MIC by p-iodonitrotetrazolium chloride colorimetric assay; assay type: functional; outline: as §1
# Escherichia coli K-12 [18] = assay: Inhibition of AcrAB-TolC pump in Escherichia coli K-12 AG100 assessed as increase in intracellular H33342 fluorescence at 0.25 ug/ml after 60 mins by efflux inhibition assay; assay type: cell-based
# Escherichia coli [19] = assay: Potentiation of oxacillin-induced antibacterial activity Escherichia coli transformed with plasmid carrying MG1655 deltaBC/pABM by p-iodonitrotetrazolium chloride colorimetric assay; assay type: functional, organism-based; outline: as §1
# Escherichia coli [20] = assay: Potentiation of levofloxacin-induced antibacterial activity Escherichia coli transformed with plasmid carrying MG1655 deltaBC/pABM MIC by p-iodonitrotetrazolium chloride colorimetric assay; assay type: functional
# Escherichia coli [21] = assay: Potentiation of piperacillin-induced antibacterial activity Escherichia coli transformed with plasmid carrying MG1655 deltaBC/pXYM assessed as piperacillin MIC by p-iodonitrotetrazolium chloride colorimetric assay; assay type: functional; outline: as §1
# Escherichia coli [22] = assay: Potentiation of erythromycin-induced antibacterial activity Escherichia coli transformed with plasmid carrying MG1655 deltaBC/pABM assessed as erythromycin MIC by p-iodonitrotetrazolium chloride colorimetric assay; assay type: functional; outline: as §1
smiles,measurement,setting,value
O=C1NC(=O)C(Br)=C1Br,fractional inhibitory concentration index (FICI),Escherichia coli [1],0.31
same,fractional inhibitory concentration index (FICI),Escherichia coli [2],0.75
same,fractional inhibitory concentration index (FICI),Escherichia coli [3],1
same,RFU,Escherichia coli K-12 [4],758
same,RFU,Escherichia coli [5],1090
same,RFU,Escherichia coli K-12 [6],-247
same,RFU,Escherichia coli K-12 [7],796
same,fractional inhibitory concentration index (FICI),Escherichia coli [8],inactive
same,fractional inhibitory concentration index (FICI),Escherichia coli [9],0.75
same,fractional inhibitory concentration index (FICI),Escherichia coli [10],0.27
same,RFU,Escherichia coli K-12 [11],-101
same,MIC,Escherichia coli [12],256 µg/mL
same,MIC,Escherichia coli [13],64 µg/mL
same,fractional inhibitory concentration index (FICI),Escherichia coli [14],0.58
same,fractional inhibitory concentration index (FICI),Escherichia coli [15],0.52
same,MIC,Escherichia coli [16],64 µg/mL
same,MIC,Escherichia coli [17],128 µg/mL
same,RFU,Escherichia coli K-12 [18],-351
same,fractional inhibitory concentration index (FICI),Escherichia coli [19],inactive
same,fractional inhibitory concentration index (FICI),Escherichia coli [20],0.75
same,MIC,Escherichia coli [21],256 µg/mL
same,MIC,Escherichia coli [22],64 µg/mL
